Screening results (PubChem)
STK33 inh: inhibitors of purified STK33 kinase, primary screen, biochemical, ADP-Glo luminescence, homogeneous, cell-free. hit rate 0.073% among 320,000. inhibition, % at 10 µM. Serine/threonine-protein kinase 33 (Homo sapiens), Q9BYT3. MBP phosphorylation;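 active = inhibition at or above 25%, using the most active replicate where run in duplicate; inactive = inhibition below 25%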
CDK5 p35 inh: inhibitors of human CDK5/p35 kinase, primary screen, biochemical, single concentration; hit rate 0.01% among 330,000; AID 488839, 2010; Cyclin-dependent kinase 5 (Homo sapiens) + Cyclin-dependent kinase 5 activator 1 (Homo …; Recombinant CDK5/p35, ADP-Glo luminescence, 60 min; inhibition, % at 10 µM;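 active = highest replicate inhibition of at least 50% and at least 75% of replicates reaching 50%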;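 also: plate controls were DMSO neutral control for no effect and GW8510 at 10 µM for full effect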
GSK3beta inhib: human GSK3beta kinase inhibitors, primary screen, biochemical, cell-free homogeneous, HTS | Glycogen synthase kinase-3 beta (Homo sapiens), P49841 | GST-GSK3beta kinase, ADP-Glo luminescence, 60 min; stronger effect = lower value | activity score (negative = inhibition), % at 10 µM | hit rate 0.038% among 300,000;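 active = more than half of replicate wells score below -50%, meaning over 50% inhibition versus plate controls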;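 also: 0% = median DMSO wells and -100% = median GW8510 positive control wells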
Target sequence (P49841 whole entry, looked up): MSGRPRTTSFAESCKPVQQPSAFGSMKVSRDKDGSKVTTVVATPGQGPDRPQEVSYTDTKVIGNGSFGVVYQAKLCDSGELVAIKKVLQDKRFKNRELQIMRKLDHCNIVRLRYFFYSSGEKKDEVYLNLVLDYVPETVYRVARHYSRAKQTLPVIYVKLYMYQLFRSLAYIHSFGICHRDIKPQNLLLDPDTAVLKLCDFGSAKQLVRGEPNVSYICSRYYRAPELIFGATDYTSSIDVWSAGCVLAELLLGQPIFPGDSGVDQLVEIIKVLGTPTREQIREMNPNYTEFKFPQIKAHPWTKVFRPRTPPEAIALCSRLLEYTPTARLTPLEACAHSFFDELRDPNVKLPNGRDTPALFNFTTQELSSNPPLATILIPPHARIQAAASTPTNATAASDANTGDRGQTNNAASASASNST
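test system = GST-tagged human GSK3beta kinase, cell-free | reagent = 25 µM ATP with peptide substrate | dosing = one dose of 10 µM per compound | schedule = 60 min reaction, RT | detection = luminescent ADP-Glo measurement of ADP formed | control set = DMSO neutral wells and GW8510 at 20 µM as positive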
GSK3A inh: blockers of GSK3A enzyme activity – biochemical, luminescence, cell-free homogeneous, HTS, primary screen. Glycogen synthase kinase-3 alpha (Homo sapiens), P49840. GSK-3 alpha kinase, ADP-Glo luminescence, 60 min. inhibition, % at 10 µM. hit rate 0.1% among 320,000. AID 2650, 2010;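 active = more than half of replicates show inhibition above 20%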;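 also: GST-tagged GSK-3 alpha with peptide substrate and 25 µM ATP; 0% = DMSO neutral wells and 100% = GW8510 positive control wells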
Dyrk1A ADPGlo: rat Dyrk1A kinase inhibitors, primary screen, biochemical, single point, plate reader | ADP-Glo luminescence, NFATc1 peptide | inhibition, % at 12.5 µM | hit rate 0.43% among 310,000; in the data active = inhibition above about 50%;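 also: plate controls were vehicle with enzyme for no effect and no enzyme for full effect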
Starred values were filed as active, the others as inactive; / = no result shown. This excerpt belongs to a sample that is enriched for hits.

SMILES	STK33 inh	CDK5 p35 inh	GSK3beta inhib	GSK3A inh	Dyrk1A ADPGlo
CN1CCCC1CCNc1ccc2oc3ccccc3c(=O)c2c1 (stereo not drawn)	39*	/	-1	3	/
CCOc1nc2cnccc2n(CC(=O)Nc2ccc(C)c(C)c2)c1=O	1	1	3	-1	-6
Cn1c(=O)c2[nH]c(CCCC(=O)O)nc2n(Cc2ccccc2)c1=S	1	2	-51*	84*	-16
CC1(C)Cc2cccc(C(=O)Nc3ccc(Cl)cc3)c2O1	-1	1	1	2	14
NS(=O)(=O)c1ccc(CNC(=O)Cc2c(F)cccc2Cl)cc1	1	0	0	-2	-7
Cc1cn(C2OC(CC(=O)Oc3ccccc3)C(O)C2O)c(=O)[nH]c1=O (stereo not drawn)	0	0	-25	52*	-7
COc1c(O)cc2oc(-c3ccc(O)cc3)cc(=O)c2c1O	7	10	-3	6	30
Nc1nc(NCCOCCO)nc(NCC2CCCO2)c1[N+](=O)[O-] (stereo not drawn)	-1	1	-60*	60*	-3
CCOC(=O)c1cnc2ccc(OC)cc2c1Nc1ccc(N2CCN(C)CC2)cc1	0	1	-59*	84*	44
COc1ccc(S(=O)(=O)Nc2ccccc2N2CCOCC2)cc1[N+](=O)[O-]	-2	0	2	-2	-2
COc1ccc(C(=O)O/N=C(/c2ccccc2)c2ccncc2)cc1	-2	1	1	2	-5
CN1CCc2c(sc3c2c(=O)n(-c2ccccc2)c2n[nH]c(=S)n32)C1	36*	0	-50*	80*	47
O=C1CCNc2ccc(-c3ccccc3)cc21	2	2	1	10	22
CC(=O)Oc1ccc2occ(C(=O)c3ccccc3)c2c1	0	/	0	13	/
Cc1ccccc1Nc1cc2ccccc2c(=O)[nH]1	0	1	-5	-5	52*
O=C(O)CCC1c2cc3c4cc2OC2Oc5cc6c(cc51)C(CCC(=O)O)c1cc5c7cc1OC(O6)c1cc6cc(c1)Oc1cc(cc(C(=O)O)c1)Oc1cc8cc(c1)C(Oc1cc(c(cc1C5CCC(=O)O)C3CCC(=O)O)OC(O4)c1cc(cc(c1)Oc1cc(cc(C(=O)O)c1)O8)Oc1cc(cc(C(=O)O)c1)Oc1cc(cc2c1)Oc1cc(cc(C(=O)O)c1)O6)O7 (stereo not drawn)	30*	/	2	-305	/
CC(=O)c1ccc(N=Nc2c(C)[nH][nH]c2=O)cc1	3	3	-8	26	24
Nc1c(O)ccc2c1C(=O)c1ccccc1C2=O	35*	/	-13	30	/
CC(=O)N(C)c1ccc(N=Cc2c(O)ccc3ccccc23)cc1	62*	1	-2	1	-4
CCN(CCS(=O)(=O)c1ccc(Cl)cc1)C(=O)Nc1ccc(Cl)cc1	0	0	1	0	2
CCOC1(OCC)N=C(N)C2(C#N)C(c3ccc(NC(C)=O)cc3)C12C#N (stereo not drawn)	13	0	3	60*	36
c1ccc(CSc2nnc(-c3ccncc3)o2)cc1	0	7	1	67*	26
O=c1[nH]cccc1-c1nc2ccccc2[nH]1	10	-3	-2	72*	10
CCOc1ccc(-c2cc(CCCC(=O)NCCCOC)no2)cc1	28*	-1	2	0	-1
CCOC(=O)C1=C(C)Nc2ncnn2C1c1ccccc1F (stereo not drawn)	-2	2	0	3	7
CCOC(=O)c1c(C)[nH]c(C(=O)CN(C)CC(=O)Nc2ccccc2Cl)c1C	-1	-5	/	-4	-1
CC1CCC2(CC1)NC(=O)N(CC(=O)Nc1sc3c(c1C(N)=O)CCC3)C2=O (stereo not drawn)	0	5	-32	78*	36
S=C(Nc1ccccc1Oc1ccccc1)Nc1cccc(Cl)c1Cl	-1	2	-1	-1	0
Cc1ccc(C2C3=C(CC(C)(C)CC3=O)Nc3[nH]c(=S)[nH]c(=O)c32)cc1 (stereo not drawn)	-1	2	-2	/	-5
c1ccc(-c2nnc(-c3ccccc3)c(-c3c[nH]c4ccccc34)n2)cc1	2	0	-4	3	2
